The text below walks through data of ChEMBL document CHEMBL1134922, “Substituted 4-(2,2-diphenylethyl)pyridine-N-oxides as phosphodiesterase-4 inhibitors: SAR study directed toward the improvement of pharmacokinetic parameters” (Bioorg Med Chem Lett, 2002).

Several values for one entry are separate records, joined by “and”; a condition that tells them apart may be missing. Equal values may be shown once. Activity calls are given as the source filed them. The calls are words filed in the database; no cut-off is given here.

One series is filed under the species Homo sapiens. Briefly: Inhibition of LPS-induced TNF-alpha formation in human whole blood. The series is classed as functional, organism-based.
Series [1] deals with 3',5'-cyclic-AMP phosphodiesterase 4A (Homo sapiens, UniProt P27815). Briefly: Inhibition of human Phosphodiesterase 4A isoform using construct representing the common region of spliced variants expressed as GST-fusion proteins in Sf9 cells.
The nature of series [2]: Half-life in Dog. It counts as ADME, organism-based, Canis lupus familiaris. The note with it: in vivo.
In series [3] the test system is Cavia porcellus. The series is described as follows: Inhibition of the ovalbumin-induced bronchoconstriction in conscious guinea pigs after 0.5 hr pretreatment with 1 mg/kg administered intraperitoneally. The series is classed as functional. The note with it: route intraperitoneal.
Series [4] has as its system Cavia porcellus. Briefly: Inhibition of the ovalbumin-induced bronchoconstriction in conscious guinea pigs after 4 hr pretreatment with 1 mg/kg administered intraperitoneally. The note with it: route intraperitoneal. The series is classed as functional.
Series [5] in a line: Half-life in rat. It counts as ADME, organism-based. To be noted: in vivo.
The nature of series [6]: Half-life in Squirrel monkey. The note with it: in vivo. It counts as ADME.
Series [7] in a line: (§1) Inhibition of ascaris-induced bronchoconstriction in Anaesthetized squirrel monkey after treatment with 3 mg/kg peroral dose. The series is classed as functional. To be noted: route oral.
Series [8] has as its system Ovis aries. Briefly: Inhibition of ascaris-induced bronchoconstriction in sheep after late treatment with 2 mg/kg intravenous dose. It counts as functional. Summed up: (§2)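 Sheep, ascaris-induced bronchoconstriction; 2 mg/kg given iv 2 h before challenge; percent inhibition of early and late responses.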
The test system of series [9] is Ovis aries. The series is described as follows: Inhibition of ascaris-induced bronchoconstriction in sheep after early treatment with 2 mg/kg intravenous dose. The series is classed as functional. Summed up:
as §2

A short description of series [10]: Cmax in ferrets after 30mg/kg oral dose. The note with it: ferret, in vivo. The series is classed as ADME, organism-based, Mustela putorius furo. The arrangement: dose 30 mg/kg, route oral. Summed up:
(§3)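 Ferrets dosed orally at 30 mg/kg; emesis monitored, with plasma Cmax recorded.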

Another series has as its system Mustela putorius furo. Briefly: Emetic effect in ferrets to maximum 30 mg/kg oral dose. The series is classed as functional, organism-based. Details: dose 30 mg/kg. Summed up:
as §3

The subject of series [11] is Ovis aries. The series is described as follows: Inhibition of ascaris-induced bronchoconstriction in sheep after late treatment with 2 mg/kg intravenous dose.
A short description of series [12]: (§4) Inhibition of ascaris-induced bronchoconstriction in Anaesthetized squirrel monkey after treatment with 0.5 mg/kg peroral dose. The series is classed as functional. To be noted: route oral.
Series [13] in a line: (§5) Inhibition of ascaris-induced bronchoconstriction in Anaesthetized squirrel monkey after treatment with 1 mg/kg peroral dose. The series is classed as functional. The note with it: route oral.
Series [14] in a line: Bioavailability upon oral administration of compound. The series is classed as ADME, organism-based. To be noted: rat, in vivo. Summed up: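 Rat, oral dosing at 3 mg/kg in 60% PEG200; bioavailability determined, with plasma level also sampled at 6 h.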
Series [15] is described as follows: as §1. It counts as functional. The note with it: route oral. The source holds these as a separate data set.
The nature of series [16]: as §5. To be noted: route oral. The series is classed as functional. The source holds these as a separate data set.
Series [17] is described as follows: as §4. The series is classed as functional. To be noted: route oral. This is another data set of the same source.
Series [18] deals with Ovis aries. The series is described as follows: Inhibition of ascaris-induced bronchoconstriction in sheep after early treatment with 2 mg/kg intravenous dose.

Chain of 3',5'-cyclic-AMP phosphodiesterase 4A (P27815 whole entry, looked up, stated change not applied, the tested form may be a part, canonical isoform): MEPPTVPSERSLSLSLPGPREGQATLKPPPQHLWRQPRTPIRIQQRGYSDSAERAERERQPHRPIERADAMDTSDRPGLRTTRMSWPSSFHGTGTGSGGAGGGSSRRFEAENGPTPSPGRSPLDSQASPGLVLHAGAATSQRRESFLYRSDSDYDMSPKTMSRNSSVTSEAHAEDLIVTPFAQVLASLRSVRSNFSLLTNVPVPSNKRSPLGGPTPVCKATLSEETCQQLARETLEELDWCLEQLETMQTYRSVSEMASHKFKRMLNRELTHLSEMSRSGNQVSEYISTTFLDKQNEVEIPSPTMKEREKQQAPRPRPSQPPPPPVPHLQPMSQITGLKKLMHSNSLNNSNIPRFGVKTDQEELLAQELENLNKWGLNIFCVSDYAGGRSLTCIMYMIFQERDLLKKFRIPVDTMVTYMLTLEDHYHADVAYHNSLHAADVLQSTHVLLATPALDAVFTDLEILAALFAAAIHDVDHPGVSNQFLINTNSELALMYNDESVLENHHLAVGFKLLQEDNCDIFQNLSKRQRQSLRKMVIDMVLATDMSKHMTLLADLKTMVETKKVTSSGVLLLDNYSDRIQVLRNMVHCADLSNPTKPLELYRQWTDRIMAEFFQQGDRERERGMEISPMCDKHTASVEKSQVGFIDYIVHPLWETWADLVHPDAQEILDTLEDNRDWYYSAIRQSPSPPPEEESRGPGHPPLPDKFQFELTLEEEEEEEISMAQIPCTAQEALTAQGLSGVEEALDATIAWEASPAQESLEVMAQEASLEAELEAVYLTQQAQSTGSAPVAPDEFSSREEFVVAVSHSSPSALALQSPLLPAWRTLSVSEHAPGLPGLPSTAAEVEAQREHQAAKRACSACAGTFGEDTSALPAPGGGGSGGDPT

Take `Cc1cc(C(O)(C(F)(F)F)C(F)(F)F)ccc1C(Cc1cc[n+]([O-])cc1)c1ccc(OC(F)F)c(OC(F)F)c1` (stereo unspecified): the IC50 amounted to 7.8 µM in the series filed under Homo sapiens (Homo sapiens, Blood) and 32 nM in [1].

For the compound `Cc1cc(C(Cc2cc[n+]([O-])cc2)c2ccc(OC(F)F)c(OC(F)F)c2)ccc1C(O)(C(F)(F)F)C(F)(F)F` (stereo unspecified), the IC50 is 1 µM in the series listed under Homo sapiens (Homo sapiens, Blood) and 4.4 nM in series [1].

As to `CCc1c[n+]([O-])ccc1CC(c1ccc(C(O)(C(F)(F)F)C(F)(F)F)cc1)c1ccc(OC(F)F)c(OC(F)F)c1` (stereo unspecified), the IC50 in the series filed under Homo sapiens (Homo sapiens, Blood) worked out at 3.9 µM; in series [1] it was 27 nM.

Consider `Cc1cc(CC(c2ccc(C(O)(C(F)(F)F)C(F)(F)F)cc2)c2ccc(OC(F)F)c(OC(F)F)c2)cc[n+]1[O-]` (stereo unspecified), for which the half-inhibitory concentration (IC50) was determined as 0.3 µM in the series listed under Homo sapiens (Homo sapiens, Blood) and 18 nM in series [1].

In the case of `[O-][n+]1ccc(CC(c2ccc(C(O)(C(F)(F)F)C(F)(F)F)cc2)c2ccc(OC(F)F)c(OC(F)F)c2)c(CO)c1` (stereo unspecified), the IC50 stood at 7.9 µM in the series listed under Homo sapiens (Homo sapiens, Blood) and 38 nM in series [1].

In the case of `[O-][n+]1ccc(CC(c2ccc(C(O)(C(F)(F)F)C(F)(F)F)cc2)c2ccc(OC(F)F)c(OC(F)F)c2)cc1` (stereo unspecified), the IC50 came to 0.7 µM in the series listed under Homo sapiens (Homo sapiens, Blood) and 4.2 nM in series [1]. Besides, the half-life in [2], in [5] and in [6] was over 2880 min throughout. In addition, the Efficacy with Cavia porcellus [3] is reported as 0%; in the series on Cavia porcellus [4], 58%; in series [7], 96%; with Ovis aries [8], 95%; in the series with Ovis aries [9] it was 85%. This compound also gave a maximum concentration (Cmax) in series [10] of 14 µM. Moreover, the Emesis entry in the series with Mustela putorius furo was “inactive”.

For the compound `Cc1c[n+]([O-])cc(C)c1CC(c1ccc(C(O)(C(F)(F)F)C(F)(F)F)cc1)c1ccc(OC(F)F)c(OC(F)F)c1` (stereo unspecified), the IC50 in the series listed under Homo sapiens (Homo sapiens, Blood) turned out to be 5.8 µM; in series [1], 57 nM.

As to `CC(O)c1c[n+]([O-])ccc1CC(c1ccc(C(O)(C(F)(F)F)C(F)(F)F)cc1)c1ccc(OC(F)F)c(OC(F)F)c1` (stereo unspecified), the IC50 in the series filed under Homo sapiens (Homo sapiens, Blood) is 13 µM; in series [1] it was 42 nM.

In the case of `CC(=O)c1c[n+]([O-])ccc1CC(c1ccc(C(O)(C(F)(F)F)C(F)(F)F)cc1)c1ccc(OC(F)F)c(OC(F)F)c1` (stereo unspecified), the IC50 in the series filed under Homo sapiens (Homo sapiens, Blood) turned out to be 2.9 µM; in series [1], 2.7 nM.

Consider `Cc1c[n+]([O-])ccc1CC(c1ccc(C(O)(C(F)(F)F)C(F)(F)F)cc1)c1ccc(OC(F)F)c(OC(F)F)c1` (racemic), for which the values for the IC50 (in the series listed under Homo sapiens; in series [1]) were 0.4 µM and 2.1 nM, respectively.

Regarding `CC(c1cc[n+]([O-])cc1)C(c1ccc(C(O)(C(F)(F)F)C(F)(F)F)cc1)c1ccc(OC(F)F)c(OC(F)F)c1` (single isomer, unassigned; diastereomer 1), the IC50 was 23 µM in the series filed under Homo sapiens and 39 nM in series [1].

For the compound `CC(c1cc[n+]([O-])cc1)C(c1ccc(C(O)(C(F)(F)F)C(F)(F)F)cc1)c1ccc(OC(F)F)c(OC(F)F)c1` (single isomer, unassigned; diastereomer 2), the IC50 in the series listed under Homo sapiens was found to be 7.8 µM; in [1], 39 nM.

As to `Cc1c[n+]([O-])ccc1CC(c1ccc(C(O)(C(F)(F)F)C(F)(F)F)cc1)c1ccc(OC(F)F)c(OC(F)F)c1` (single isomer, unassigned; enantiomer 2), the IC50 in the series listed under Homo sapiens turned out to be 3.7 µM; in series [1] it was 23 nM.

For the compound `Cc1c[n+]([O-])ccc1CC(c1ccc(C(O)(C(F)(F)F)C(F)(F)F)cc1)c1ccc(OC(F)F)c(OC(F)F)c1` (stereo in doubt) [listing 1 of 2 here], the 50% inhibitory concentration (IC50) in the series filed under Homo sapiens is 0.3 µM; in series [1], 1.3 nM and 4.2 nM. The Efficacy in the series with Ovis aries [11] was 90%; with Cavia porcellus [3], 82%; in [12], 38%; in [7] it was 59%; in series [13], 33%; in [15], 100%. Also, the Efficacy in series [16] was found to be 63%; in [17], 26%; in the series with Ovis aries [18], 62%. Further, the half-life in [2] is 1140 min; in [5], 600 min; in series [6] it was 2160 min. In [14], the bioavailability was 60%. Further, the Cmax in series [10] stood at 10 µM.

With `Cc1c[n+]([O-])ccc1CC(c1ccc(C(O)(C(F)(F)F)C(F)(F)F)cc1)c1ccc(OC(F)F)c(OC(F)F)c1` (stereo in doubt) [listing 2 of 2 here], in the series on Mustela putorius furo, the Emesis result was “inactive”.

With `COc1ccc([C@H](Cc2ccncc2)c2ccccc2)cc1OC1CCCC1` [CDP840], the IC50 in the series filed under Homo sapiens (Homo sapiens, Blood) was determined as 15 µM; in series [1] it was 4.2 nM.

As to `COc1ccc([C@]2(C#N)CC[C@@H](C(=O)O)CC2)cc1OC1CCCC1` [CILOMILAST], the half-inhibitory concentration (IC50) in the series listed under Homo sapiens (Homo sapiens, Blood) was found to be 18 µM.
